This note sets out measurements from PubChem BioAssay AID493103 (Broad Institute, 2011).

Experiment [1] can be described thus: QS-driven bacterial bioluminescence blockers – strain BB721, dry powder, set 3, counter-screen for LuxS inhibitor project, dose response (AID 493103). Particulars: Vibrio harveyi BB721 quorum sensing luminescence, 9 h; at 16 µM (top of the series). An outline of the steps: (§1)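 system = Vibrio harveyi BB721, constitutive-on quorum-sensing strain | quantity = culture at OD600 0.0005 | medium = AB (autoinducer bioassay) medium | incubation = bacterial exposure to compounds 9 h at 30 °C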

Experiment [2] concerns Vibrio harveyi BB721 quorum sensing luminescence, 9 h. Described as above. An outline of the steps:
as §1

Results filed as inconclusive are left out. The source made the active and inactive calls.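 How the source made its calls: active means compounds whose fitted half-maximal concentration lies within ten times the top tested dose in every run, with signal falling; inconclusive means runs disagree, or unclear curves such as poor fits; inactive means every run inactive, including rises in signal.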

As to `C[C@@H]1CN([C@H](C)CO)C(=O)c2cccc(NC(=O)Nc3ccc(C(F)(F)F)cc3)c2O[C@@H]1CN(C)C(=O)Nc1ccc(C(F)(F)F)cc1`, the activity change, negative = inhibition in experiment [1] was -11.1% (inactive).
With `C=Cn1c(C(=O)O)ccc1-c1cccs1`, in experiment [1], the activity change, negative = inhibition is -7.12% (inactive).
In the case of `CNC[C@@H]1Oc2ccc(NC(=O)C3CCCCC3)cc2CC(=O)N([C@@H](C)CO)C[C@H]1C`, the activity change, negative = inhibition in experiment [1] is 1.18% (inactive).
As a reminder, the AC50 is the concentration at which the activity in the assay is half-maximal. For the molecule `O=C1C=C/C(=C/Br)O1`, the AC50 in experiment [2] was 4.47 µM.
`O=S(=O)(Nc1ccccn1)c1ccccc1`: in experiment [1], the activity change, negative = inhibition is 1.3% (inactive).
`C[C@@H]1CCCCO[C@@H](CN(C)C(=O)Nc2cccc3ccccc23)[C@H](C)CN([C@H](C)CO)C(=O)c2cc(NC(=O)CCC(F)(F)F)ccc2O1`: the activity change, negative = inhibition in experiment [1] is 2% (inactive).
Turning to `C[C@@H]1CN([C@H](C)CO)C(=O)c2ccccc2-c2ccccc2CO[C@@H]1CN(C)Cc1ccc(Oc2ccccc2)cc1`, the AC50 in experiment [2] was 13.8 µM.
Consider `C[C@H](CO)N1C[C@H](C)[C@H](CN(C)Cc2ccc(C(=O)O)cc2)Oc2ncc(-c3ccc(C(=O)N(C)C)cc3)cc2C1=O`, for which the activity change, negative = inhibition in experiment [1] is 0.806% (inactive).
`C[C@@H]1CCCCO[C@@H](CN(C)Cc2ccncc2)[C@H](C)CN([C@H](C)CO)C(=O)c2cc(NC(=O)C3CCCCC3)ccc2O1`: the activity change, negative = inhibition in experiment [1] was -3.87% (inactive).
With `C[C@@H]1CN([C@@H](C)CO)C(=O)Cc2cc(NC(=O)CCN3CCOCC3)ccc2O[C@H]1CN(C)C(=O)Nc1ccc(C(F)(F)F)cc1`, the activity change, negative = inhibition in experiment [1] is 6.93% (inactive).
In the case of `C=Cn1c(C(=O)O)ccc1-c1ccc(Cl)cc1`, the AC50 in experiment [2] is 16.2 µM.
On to `C[C@@H]1CCCCO[C@@H](CN(C)C(=O)Nc2ccc(C(F)(F)F)cc2)[C@H](C)CN([C@@H](C)CO)C(=O)c2cc(NC(=O)CCC(F)(F)F)ccc2O1`, for which, in experiment [1], the activity change, negative = inhibition was 2.01% (inactive).
Still for that read-out and setting: for `Cc1ccc(S(=O)(=O)Nc2ccc3c(c2)C(=O)N([C@H](C)CO)C[C@H](C)[C@@H](CN(C)Cc2ccc(C(F)(F)F)cc2)O3)cc1` the value was -2.52% (inactive).
Still for that read-out and setting: in the case of `C[C@@H]1CN([C@@H](C)CO)C(=O)Cc2cc(NC(=O)CCCN(C)C)ccc2O[C@H]1CN(C)CC1CCCCC1` it was 13.8% (inactive).
On to `O=S(=O)(Nc1cccnc1)c1ccc(Oc2ccccc2)cc1`, for which, in experiment [2], the AC50 was 1.02 µM.
Still for that read-out and setting: for `C[C@H](CO)N1C[C@H](C)[C@@H](CN(C)Cc2ccc3c(c2)OCO3)Oc2c(NC(=O)NC3CCCCC3)cccc2C1=O` the value was 8.89 µM.
In the case of `C[C@@H]1CN([C@@H](C)CO)C(=O)Cc2cc(NC(=O)CCN3CCOCC3)ccc2O[C@H]1CN(C)C(=O)Nc1ccc(F)cc1`, in experiment [1], the activity change, negative = inhibition was 1.22% (inactive).
The same measure, in the same setting: in the case of `Cc1ccc(S(=O)(=O)Nc2ccc3c(c2)CC(=O)N([C@@H](C)CO)C[C@@H](C)[C@H](CN(C)C(=O)Nc2ccc(F)cc2)O3)cc1` it was 3.81% (inactive).
Same read-out and setting: for `C[C@H]1CN([C@@H](C)CO)C(=O)c2cc(NC(=O)Nc3ccc4c(c3)OCO4)ccc2O[C@@H]1CN(C)C(=O)Nc1ccc(C(F)(F)F)cc1` the value was -0.179% (inactive); for `C[C@H](CO)N1C[C@H](C)[C@@H](CN(C)C(=O)Nc2ccc(C(F)(F)F)cc2)Oc2ccc(NC(=O)Nc3ccc4c(c3)OCO4)cc2C1=O`, -10.5% (inactive); for `C[C@@H]1CCCCO[C@@H](CN(C)Cc2ccc(C(=O)O)cc2)[C@H](C)CN([C@H](C)CO)C(=O)c2cc(NC(=O)CCCN(C)C)ccc2O1`, -5.01% (inactive).
